# Source: ChEMBL document CHEMBL2331405, “Benzanilide-Biphenyl Replacement: A Bioisosteric Approach to Quinoline Carboxamide-Type ABCG2 Modulators” (ACS Med Chem Lett, 2013)
# What was measured:
# [1] = Half life in NMRI nu/nu mouse plasma at 3 mM by RP-HPLC analysis; format: ADME, cell-free
# Plasma = assay: Stability in NMRI nu/nu mouse plasma at 3 mM measured within 30 mins by RP-HPLC analysis; format: ADME, cell-free; settings: 0.5 h, 3000 µM
# ABCG2 [2] = target: T1, ABCG2 (Homo sapiens, UniProt Q9UNQ0); assay: Inhibition of ABCG2 in human MCF7/Topo cells at 70 to 100 uM after 2 hrs by Hoechst 33342 microplate assay relative to 10 uM fumitremorgin; format: cell-based; settings: probe Hoechst 33342, read-out: Imax
# T1 sequence (Q9UNQ0 whole entry): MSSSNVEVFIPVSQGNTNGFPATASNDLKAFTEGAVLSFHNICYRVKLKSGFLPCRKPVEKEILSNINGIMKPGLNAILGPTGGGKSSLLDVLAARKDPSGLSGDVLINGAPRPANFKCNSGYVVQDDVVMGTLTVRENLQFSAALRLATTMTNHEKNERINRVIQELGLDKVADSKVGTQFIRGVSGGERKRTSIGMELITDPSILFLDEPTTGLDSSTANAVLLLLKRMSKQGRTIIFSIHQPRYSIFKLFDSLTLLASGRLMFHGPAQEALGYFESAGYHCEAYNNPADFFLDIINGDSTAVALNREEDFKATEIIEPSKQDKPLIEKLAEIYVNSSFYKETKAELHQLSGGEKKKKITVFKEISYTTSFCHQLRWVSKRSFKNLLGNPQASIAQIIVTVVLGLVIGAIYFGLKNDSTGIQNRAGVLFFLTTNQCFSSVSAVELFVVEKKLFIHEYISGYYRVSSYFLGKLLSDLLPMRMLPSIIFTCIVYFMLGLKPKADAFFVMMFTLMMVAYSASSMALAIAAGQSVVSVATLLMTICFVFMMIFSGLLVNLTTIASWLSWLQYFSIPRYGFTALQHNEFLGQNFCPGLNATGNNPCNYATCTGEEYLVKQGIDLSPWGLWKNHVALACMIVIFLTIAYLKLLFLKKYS
# [3] = target: T2, Broad substrate specificity ATP-binding cassette transporter ABCG2 (Homo sapiens, UniProt Q9UNQ0); assay: Inhibition of ABCG2 in human MCF7/Topo cells after 2 hrs by Hoechst 33342 microplate assay; format: cell-based; settings: for inhibition (INH): human, mcf7/topo, 2 h
# T2 sequence (Q9UNQ0 whole entry): T1 sequence (Q9UNQ0 whole entry)
# ABCB1 = ABCB1 (Homo sapiens, UniProt P08183); assay: Inhibition of ABCB1 in human KBV1 cells after 10 mins by Calcein-AM microplate assay relative to 1 uM tariquidar; format: cell-based; settings: probe calcein-AM
# Summary of the method: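 Microplate calcein-AM assay in ABCB1-overexpressing Kb-V1 cells. Maximal inhibition is expressed as a percentage of the maximal response to tariquidar at 1 μM. Means ± SEM come from two to three independent experiments, each run in triplicate.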
# [4] = target: T3, ATP-dependent translocase ABCB1 (Homo sapiens, UniProt P08183); assay: Inhibition of ABCB1 in human KBV1 cells after 10 mins by Calcein-AM microplate assay; format: cell-based
# [5] = target: T3, ATP-dependent translocase ABCB1; assay: Inhibition of ABCB1 in human KBV1 cells up to 100 uM after 10 mins by Calcein-AM microplate assay; format: cell-based; settings: kbv1, 10 min
# Summary of the method: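 Microplate calcein-AM efflux assay in ABCB1-overexpressing Kb-V1 cells. Values are means ± SEM from two to three independent experiments, each run in triplicate.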
# ABCG2 [6] = target: T1, ABCG2; assay: Ratio of compound IC50 to elacridar IC50 for ABCG2 in human MCF7/Topo cells after 2 hrs by Hoechst 33342 microplate assay; format: cell-based; settings: probe Hoechst 33342, read-out: Ratio IC50
# Chain of ABCB1 (P08183 whole entry): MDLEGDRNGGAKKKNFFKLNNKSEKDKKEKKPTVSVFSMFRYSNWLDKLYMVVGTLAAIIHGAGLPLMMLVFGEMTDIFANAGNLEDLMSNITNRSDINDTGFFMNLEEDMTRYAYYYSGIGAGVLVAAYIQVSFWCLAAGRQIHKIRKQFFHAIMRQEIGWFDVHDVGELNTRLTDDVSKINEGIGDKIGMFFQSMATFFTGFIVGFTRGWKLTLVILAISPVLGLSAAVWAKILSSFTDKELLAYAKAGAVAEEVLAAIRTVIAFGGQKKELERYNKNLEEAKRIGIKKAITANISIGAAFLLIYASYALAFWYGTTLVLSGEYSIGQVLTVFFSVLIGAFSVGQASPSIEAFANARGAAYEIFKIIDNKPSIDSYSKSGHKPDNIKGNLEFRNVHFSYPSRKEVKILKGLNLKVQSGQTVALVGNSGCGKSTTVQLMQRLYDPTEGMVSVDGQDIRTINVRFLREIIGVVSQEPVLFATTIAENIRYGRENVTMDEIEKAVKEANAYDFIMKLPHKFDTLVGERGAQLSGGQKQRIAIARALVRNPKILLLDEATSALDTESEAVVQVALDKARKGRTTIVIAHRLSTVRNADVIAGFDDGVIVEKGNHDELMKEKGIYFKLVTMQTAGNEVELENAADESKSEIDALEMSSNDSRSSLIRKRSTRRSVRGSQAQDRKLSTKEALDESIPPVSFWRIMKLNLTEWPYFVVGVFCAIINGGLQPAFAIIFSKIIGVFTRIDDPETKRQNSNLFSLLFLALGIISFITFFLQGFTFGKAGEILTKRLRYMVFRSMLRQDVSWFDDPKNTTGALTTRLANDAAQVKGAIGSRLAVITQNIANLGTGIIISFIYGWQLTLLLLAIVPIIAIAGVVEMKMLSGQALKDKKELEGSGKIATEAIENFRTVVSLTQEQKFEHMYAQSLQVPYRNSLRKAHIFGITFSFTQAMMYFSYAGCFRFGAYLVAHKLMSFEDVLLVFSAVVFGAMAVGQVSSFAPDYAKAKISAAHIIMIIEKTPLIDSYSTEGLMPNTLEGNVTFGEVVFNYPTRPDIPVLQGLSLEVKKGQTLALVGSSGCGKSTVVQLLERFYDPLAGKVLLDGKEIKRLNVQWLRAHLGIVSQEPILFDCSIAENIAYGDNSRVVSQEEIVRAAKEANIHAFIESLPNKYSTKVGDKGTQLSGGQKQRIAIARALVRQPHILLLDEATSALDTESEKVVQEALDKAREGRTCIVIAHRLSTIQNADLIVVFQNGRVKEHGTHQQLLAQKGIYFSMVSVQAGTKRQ
# T3 sequence (P08183 whole entry): as above
Structure (SMILES),half-life at 3000 µM [1] [h],Stability (Plasma),Emax at 2 h (ABCG2 [2]) [%],IC50 [3] [nM],inhibition (INH) [3],inhibition at 10 min (ABCB1) [%],IC50 [4] [nM],inhibition (INH) [5],selectivity ratio at 2 h (ABCG2 [6])
COc1ccc2c3c([nH]c2c1)[C@H](CC(C)C)N1C(=O)[C@H](CCC(=O)OC(C)(C)C)NC(=O)[C@@H]1C3,,,,,,,,Not Active,
COC(=O)c1ccc(-c2ccc(CN3CCc4ccccc4C3)cc2)cc1NC(=O)c1ccc2ccccc2n1,24,,85,1460,,,,Not Active,
COC(=O)c1ccc(-c2ccc(CCN3CCc4cc(OC)c(OC)cc4C3)cc2)cc1NC(=O)c1ccc2ccccc2n1,24,,126,3210,,,,Not Active,
COc1ccc2c3c([nH]c2c1)[C@H](C=C(C)C)N1C(=O)[C@@H]2CCCN2C(=O)[C@@H]1C3 [FUMITREMORGIN],,,100,731,,,,,
COCCOCCOCCOc1cc2c(cc1OC)CCN(CCc1ccc(NC(=O)c3ccc(C(=O)OC)c(NC(=O)c4ccc5ccccc5n4)c3)cc1)C2,0.167,Unstable,,,,,,,
COc1cc2c(cc1OC)CN(CCc1ccc(NC(=O)c3cc(OC)c(OC)cc3NC(=O)c3cnc4ccccc4c3)cc1)CC2,,,69,,Dose-dependent effect,,,,4
COc1cc2c(cc1OC)CN(CCc1ccc(NC(=O)c3cccc4c(=O)c5cccc(OC)c5[nH]c34)cc1)CC2,,,63,,,,,,
COC(=O)c1ccc(-c2ccc(CN3CCc4cc(OC)c(OC)cc4C3)cc2)cc1NC(=O)c1ccc2ncccc2c1,24,,92,1540,,,10900,,

# Further compounds by falling IC50 [3], results first:
half-life at 3000 µM [1] [h],Stability (Plasma),Emax at 2 h (ABCG2 [2]) [%],IC50 [3] [nM],inhibition (INH) [3],inhibition at 10 min (ABCB1) [%],IC50 [4] [nM],inhibition (INH) [5],Structure (SMILES),selectivity ratio at 2 h (ABCG2 [6])
24,,90,1100,,,,Not Active,COC(=O)c1ccc(-c2ccc(CCN3CCc4ccccc4C3)cc2)cc1NC(=O)c1ccc2ccccc2n1,
24,,114,1030,,,,Not Active,COCCOCCOCCOc1cc2c(cc1OC)CN(Cc1ccc(-c3ccc(C(=O)OC)c(NC(=O)c4ccc5ccccc5n4)c3)cc1)CC2,
24,,87,943,,,,Not Active,COC(=O)c1ccc(-c2ccc(CN3CCc4cc(OC)c(OC)cc4C3)cc2)cc1NC(=O)c1ccc2ccccc2n1,
24,,103,839,,,,Not Active,COCCOCCOCCOc1cc2c(cc1OCCOCCOCCOC)CN(Cc1ccc(-c3ccc(C(=O)OC)c(NC(=O)c4ccc5ccccc5n4)c3)cc1)CC2,
24,,98,760,,50,5420,,COCCOCCOCCOc1cc2c(cc1OC)CCN(CCc1ccc(-c3ccc(C(=O)OC)c(NC(=O)c4ccc5ccccc5n4)c3)cc1)C2,
24,,94,641,,,4490,,COC(=O)c1ccc(-c2ccc(CN3CCc4ccccc4C3)cc2)cc1NC(=O)c1ccc2ncccc2c1,
24,,109,591,Dose-dependent effect,20,1230,,COCCOCCOCCOc1cc2c(cc1OC)CCN(Cc1ccc(-c3ccc(C(=O)OC)c(NC(=O)c4ccc5ccccc5n4)c3)cc1)C2,
24,,112,544,Dose-dependent effect,50,5990,,COCCOCCOCCOc1cc2c(cc1OCCOCCOCCOC)CN(CCc1ccc(-c3ccc(C(=O)OC)c(NC(=O)c4ccc5ccccc5n4)c3)cc1)CC2,
24,,67,237,,,18000,,COCCOCCOCCOc1cc2c(cc1OC)CN(Cc1ccc(-c3ccc(C(=O)OC)c(NC(=O)c4ccc5ncccc5c4)c3)cc1)CC2,
0.167,Unstable,63,65,Dose-dependent effect,,,,COC(=O)c1ccc(C(=O)Nc2ccc(CCN3CCc4cc(OC)c(OC)cc4C3)cc2)cc1NC(=O)c1ccc2ccccc2n1,
